Assay [1] deals with Ankyrin repeat and protein kinase domain-containing protein 1 (Homo sapiens) (UniProt Q8NFD2). The experiment in a line: Inhibition of wild-type human partial length ANKK1 (M1 to A305 residues) expressed in HEK293 cells assessed as residual activity at 1000 nM after 30 mins by Kinomescan method relative to control. Type of assay: cell-based.
In assay [2] the target is Calcium/calmodulin-dependent protein kinase type IV (Homo sapiens) (UniProt Q16566). The experiment in a line: Inhibition of wild-type human partial length CAMK4 (A22 to A322 residues) expressed in Escherichia coli BL21 assessed as residual activity at 1000 nM after 30 mins by Kinomescan method relative to control.
The target of assay [3] is Cyclin-dependent kinase 4/cyclin D1 (Homo sapiens) (UniProt P11802+P24385). The assay is described as follows: Inhibition of wild-type human full length CDK4/cyclinD1 (M1 to E303 residues) expressed in HEK293 cells assessed as residual activity at 1000 nM after 30 mins by Kinomescan method relative to control. Type of assay: cell-based. Put shortly:
(§1)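 Single-point screen at a fixed 1 µM, run within a 456-kinase DiscoveRx KINOMEscan panel. Each kinase's read-out is Percent Control, i.e. signal relative to a control without compound. Hits were scored by a Percent Control < 35 cut-off, and an S(35) selectivity score was calculated across the non-mutant kinases.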

Assay [4] deals with CDK4/Cyclin D3 (Homo sapiens) (UniProt P11802+P30281). The assay is described as follows: Inhibition of wild-type human full length CDK4/cyclinD3 (M1 to E303 residues) expressed in HEK293 cells assessed as residual activity at 1000 nM after 30 mins by Kinomescan method relative to control. It is filed as cell-based. Put shortly: as §1
Assay [5] has as its target Dual specificity protein kinase CLK2 (Homo sapiens) (UniProt P49760). The experiment in a line: Inhibition of wild-type human partial length CLK2 (D144 to R498 residues) expressed in Escherichia coli BL21 assessed as residual activity at 1000 nM after 30 mins by Kinomescan method relative to control.
Assay [6] concerns Epidermal growth factor receptor (Homo sapiens), P00533 [L861Q]. The assay is described as follows: Inhibition of human partial length EGFR L861Q mutant (R669 to V1011 residues) expressed in Escherichia coli BL21 assessed as residual activity at 1000 nM after 30 mins by Kinomescan method relative to control. In a few lines:
(§2)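 KINOMEscan binding panel of 456 kinases, with the test compound at a single concentration of 1 µM. Read-out is Percent Control.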

In assay [7] the target is Serine/threonine-protein kinase/endoribonuclease IRE1 (Homo sapiens) (UniProt O75460). The assay is described as follows: Inhibition of wild-type human partial length ERN1 (S551 to E852 residues) expressed in HEK293 cells assessed as residual activity at 1000 nM after 30 mins by Kinomescan method relative to control. Type of assay: cell-based.
The target of assay [8] is Focal adhesion kinase 1 (Homo sapiens) (UniProt Q05397). The assay is described as follows: Inhibition of wild-type human partial length FAK (D402 to R696 residues) expressed in Escherichia coli BL21 assessed as residual activity at 1000 nM after 30 mins by Kinomescan method relative to control.
In assay [9] the target is Vascular endothelial growth factor receptor 3 (Homo sapiens) (UniProt P35916). The experiment in a line: Inhibition of wild-type human partial length FLT4 (E821 to E1196 residues) expressed in Escherichia coli BL21 assessed as residual activity at 1000 nM after 30 mins by Kinomescan method relative to control.
Assay [10] has as its target Rhodopsin kinase GRK7 (Homo sapiens) (UniProt Q8WTQ7). The assay is described as follows: Inhibition of wild-type human full length GRK7 (M1 to L553 residues) expressed in HEK293 cells assessed as residual activity at 1000 nM after 30 mins by Kinomescan method relative to control. Type of assay: cell-based. Put shortly:
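Single-concentration screen at 1 µM across a 456-kinase KINOMEscan panel. The read-out is Percent Control for each kinase.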

Assay [11] addresses Serine/threonine-protein kinase ICK (Homo sapiens) (UniProt Q9UPZ9). The experiment in a line: Inhibition of wild-type human partial length ICK (M1 to P314 residues) expressed in HEK293 cells assessed as residual activity at 1000 nM after 30 mins by Kinomescan method relative to control. Type of assay: cell-based.
Assay [12] addresses Insulin receptor-related protein (Homo sapiens) (UniProt P14616). The assay is described as follows: Inhibition of wild-type human partial length INSRR (R950 to E1278 residues) expressed in Escherichia coli BL21 assessed as residual activity at 1000 nM after 30 mins by Kinomescan method relative to control.
The subject of assay [13] is Mast/stem cell growth factor receptor Kit (Homo sapiens), P10721 [D816V]. The experiment in a line: Inhibition of human partial length KIT D816V mutant (I571 to D952 residues) expressed in Escherichia coli BL21 assessed as residual activity at 1000 nM after 30 mins by Kinomescan method relative to control. Put shortly:
as §2

The target of assay [14] is Myosin-IIIb (Homo sapiens) (UniProt Q8WXR4). The experiment in a line: Inhibition of wild-type human partial length MYO3B (M1 to D357 residues) expressed in Escherichia coli BL21 assessed as residual activity at 1000 nM after 30 mins by Kinomescan method relative to control.
The target in assay [15] is Phosphatidylinositol 4-phosphate 5-kinase type-1 alpha (Homo sapiens) (UniProt Q99755). The assay is described as follows: Inhibition of wild-type human full length PIP5K1A (M1 to H562 residues) expressed in Escherichia coli BL21 assessed as residual activity at 1000 nM after 30 mins by Kinomescan method relative to control. Put shortly: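 Single-concentration screen at 1 µM against a 456-kinase panel (KINOMEscan). Read-out is Percent Control for each kinase. Across the 403 non-mutant kinases, an S(35) selectivity score was derived as the fraction of kinases with Percent Control < 35.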

In assay [16] the target is Serine/threonine-protein kinase D2 (Homo sapiens) (UniProt Q9BZL6). The assay is described as follows: Inhibition of wild-type human partial length PRKD2 (A519 to E838 residues) expressed in Escherichia coli BL21 assessed as residual activity at 1000 nM after 30 mins by Kinomescan method relative to control.
Assay [17] deals with RAF proto-oncogene serine/threonine-protein kinase (Homo sapiens) (UniProt P04049). The experiment in a line: Inhibition of wild-type human partial length RAF1 (I330 to T640 residues) expressed in Escherichia coli BL21 assessed as residual activity at 1000 nM after 30 mins by Kinomescan method relative to control.
For assay [18], the target named is Receptor-interacting serine/threonine-protein kinase 2 (Homo sapiens) (UniProt O43353). The assay is described as follows: Inhibition of wild-type human partial length RIPK2 (M1 to K310 residues) expressed in Escherichia coli BL21 assessed as residual activity at 1000 nM after 30 mins by Kinomescan method relative to control.
In assay [19] the target is Serine/threonine-protein kinase 16 (Homo sapiens) (UniProt O75716). The assay is described as follows: Inhibition of wild-type human partial length STK16 (G11 to I305 residues) expressed in Escherichia coli BL21 assessed as residual activity at 1000 nM after 30 mins by Kinomescan method relative to control.
The target in assay [20] is Serine/threonine-protein kinase ULK1 (Homo sapiens) (UniProt O75385). The assay is described as follows: Inhibition of wild-type human partial length ULK1 (M1 to T309 residues) expressed in HEK293 cells assessed as residual activity at 1000 nM after 30 mins by Kinomescan method relative to control. It is filed as cell-based.

The structures appear in SMILES notation.

Ankyrin repeat and protein kinase domain-containing protein 1 (Homo sapiens), sequence (Q8NFD2 whole entry, the tested form may be a part): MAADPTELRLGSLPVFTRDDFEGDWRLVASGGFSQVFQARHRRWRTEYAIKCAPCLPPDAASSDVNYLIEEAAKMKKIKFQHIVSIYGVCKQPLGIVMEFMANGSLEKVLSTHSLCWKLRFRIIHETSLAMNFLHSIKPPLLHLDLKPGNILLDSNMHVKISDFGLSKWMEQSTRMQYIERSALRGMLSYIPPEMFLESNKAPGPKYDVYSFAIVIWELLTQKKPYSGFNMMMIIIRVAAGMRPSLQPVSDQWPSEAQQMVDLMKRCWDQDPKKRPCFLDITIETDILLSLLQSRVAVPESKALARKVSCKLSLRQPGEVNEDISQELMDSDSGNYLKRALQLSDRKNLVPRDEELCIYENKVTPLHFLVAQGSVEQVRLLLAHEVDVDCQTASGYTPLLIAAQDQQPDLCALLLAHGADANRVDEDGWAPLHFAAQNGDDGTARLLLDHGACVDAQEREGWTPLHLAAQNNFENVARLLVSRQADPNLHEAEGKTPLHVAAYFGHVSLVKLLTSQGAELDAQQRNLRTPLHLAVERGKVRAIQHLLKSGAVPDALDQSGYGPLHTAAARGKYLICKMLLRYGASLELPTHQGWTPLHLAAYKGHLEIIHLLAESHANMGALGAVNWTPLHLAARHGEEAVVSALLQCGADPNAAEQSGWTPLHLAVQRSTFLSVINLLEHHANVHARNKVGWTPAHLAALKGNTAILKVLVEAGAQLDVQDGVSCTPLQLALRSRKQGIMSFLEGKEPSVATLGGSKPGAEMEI
Serine/threonine-protein kinase D2 (Homo sapiens), sequence (Q9BZL6 whole entry, the tested form may be a part): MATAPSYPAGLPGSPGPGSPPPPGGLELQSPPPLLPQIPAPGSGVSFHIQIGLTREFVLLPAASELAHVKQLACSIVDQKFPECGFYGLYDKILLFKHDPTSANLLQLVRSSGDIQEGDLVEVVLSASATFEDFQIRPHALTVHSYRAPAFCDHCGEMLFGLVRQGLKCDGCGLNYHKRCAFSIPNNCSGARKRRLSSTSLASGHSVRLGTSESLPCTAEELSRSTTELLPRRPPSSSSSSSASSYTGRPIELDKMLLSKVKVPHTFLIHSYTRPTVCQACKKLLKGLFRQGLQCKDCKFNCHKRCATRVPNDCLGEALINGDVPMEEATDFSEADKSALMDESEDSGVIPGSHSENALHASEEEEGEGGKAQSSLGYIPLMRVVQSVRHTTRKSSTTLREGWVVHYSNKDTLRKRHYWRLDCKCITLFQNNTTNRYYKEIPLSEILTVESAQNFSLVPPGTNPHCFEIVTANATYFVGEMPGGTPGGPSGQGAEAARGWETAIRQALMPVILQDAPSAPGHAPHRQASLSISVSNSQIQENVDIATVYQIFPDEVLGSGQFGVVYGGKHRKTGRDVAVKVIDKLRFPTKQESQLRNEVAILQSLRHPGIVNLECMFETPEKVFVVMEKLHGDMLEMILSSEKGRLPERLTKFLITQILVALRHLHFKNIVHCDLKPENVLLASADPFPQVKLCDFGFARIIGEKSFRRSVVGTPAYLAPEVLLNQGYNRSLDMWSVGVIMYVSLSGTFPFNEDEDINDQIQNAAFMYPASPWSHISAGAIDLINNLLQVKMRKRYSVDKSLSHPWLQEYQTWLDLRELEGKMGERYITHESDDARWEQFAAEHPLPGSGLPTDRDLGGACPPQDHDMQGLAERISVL
Rhodopsin kinase GRK7 (Homo sapiens), sequence (Q8WTQ7 whole entry, the tested form may be a part): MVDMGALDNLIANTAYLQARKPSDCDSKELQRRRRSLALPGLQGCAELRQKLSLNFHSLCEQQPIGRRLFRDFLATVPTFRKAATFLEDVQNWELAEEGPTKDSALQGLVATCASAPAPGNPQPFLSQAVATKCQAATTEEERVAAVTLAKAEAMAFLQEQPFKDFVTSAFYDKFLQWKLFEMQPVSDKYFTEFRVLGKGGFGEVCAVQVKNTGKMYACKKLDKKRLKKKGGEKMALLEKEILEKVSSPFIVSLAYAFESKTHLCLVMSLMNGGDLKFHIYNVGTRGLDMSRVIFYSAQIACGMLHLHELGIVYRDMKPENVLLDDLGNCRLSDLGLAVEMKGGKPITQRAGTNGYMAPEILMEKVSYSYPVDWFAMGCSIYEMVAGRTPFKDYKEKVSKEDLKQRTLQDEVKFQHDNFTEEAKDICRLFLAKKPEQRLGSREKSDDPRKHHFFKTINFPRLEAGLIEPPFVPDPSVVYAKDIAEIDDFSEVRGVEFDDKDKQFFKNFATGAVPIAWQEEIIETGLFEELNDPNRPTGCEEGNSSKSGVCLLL
Calcium/calmodulin-dependent protein kinase type IV (Homo sapiens), sequence (Q16566 whole entry, the tested form may be a part): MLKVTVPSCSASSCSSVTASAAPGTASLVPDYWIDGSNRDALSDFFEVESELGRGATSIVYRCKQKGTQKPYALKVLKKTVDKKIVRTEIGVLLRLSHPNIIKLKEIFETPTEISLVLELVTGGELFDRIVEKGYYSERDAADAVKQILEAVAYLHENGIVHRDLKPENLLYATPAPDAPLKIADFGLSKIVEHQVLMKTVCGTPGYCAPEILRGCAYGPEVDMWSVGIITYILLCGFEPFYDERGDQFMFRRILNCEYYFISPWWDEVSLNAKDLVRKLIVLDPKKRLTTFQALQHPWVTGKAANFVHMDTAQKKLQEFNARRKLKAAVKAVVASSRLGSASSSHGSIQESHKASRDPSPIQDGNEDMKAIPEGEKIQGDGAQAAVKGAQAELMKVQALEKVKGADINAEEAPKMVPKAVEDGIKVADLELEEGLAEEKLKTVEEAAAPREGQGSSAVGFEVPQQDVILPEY
Mast/stem cell growth factor receptor Kit (Homo sapiens), P10721 [D816V], sequence (P10721 whole entry D816V, the tested form may be a part): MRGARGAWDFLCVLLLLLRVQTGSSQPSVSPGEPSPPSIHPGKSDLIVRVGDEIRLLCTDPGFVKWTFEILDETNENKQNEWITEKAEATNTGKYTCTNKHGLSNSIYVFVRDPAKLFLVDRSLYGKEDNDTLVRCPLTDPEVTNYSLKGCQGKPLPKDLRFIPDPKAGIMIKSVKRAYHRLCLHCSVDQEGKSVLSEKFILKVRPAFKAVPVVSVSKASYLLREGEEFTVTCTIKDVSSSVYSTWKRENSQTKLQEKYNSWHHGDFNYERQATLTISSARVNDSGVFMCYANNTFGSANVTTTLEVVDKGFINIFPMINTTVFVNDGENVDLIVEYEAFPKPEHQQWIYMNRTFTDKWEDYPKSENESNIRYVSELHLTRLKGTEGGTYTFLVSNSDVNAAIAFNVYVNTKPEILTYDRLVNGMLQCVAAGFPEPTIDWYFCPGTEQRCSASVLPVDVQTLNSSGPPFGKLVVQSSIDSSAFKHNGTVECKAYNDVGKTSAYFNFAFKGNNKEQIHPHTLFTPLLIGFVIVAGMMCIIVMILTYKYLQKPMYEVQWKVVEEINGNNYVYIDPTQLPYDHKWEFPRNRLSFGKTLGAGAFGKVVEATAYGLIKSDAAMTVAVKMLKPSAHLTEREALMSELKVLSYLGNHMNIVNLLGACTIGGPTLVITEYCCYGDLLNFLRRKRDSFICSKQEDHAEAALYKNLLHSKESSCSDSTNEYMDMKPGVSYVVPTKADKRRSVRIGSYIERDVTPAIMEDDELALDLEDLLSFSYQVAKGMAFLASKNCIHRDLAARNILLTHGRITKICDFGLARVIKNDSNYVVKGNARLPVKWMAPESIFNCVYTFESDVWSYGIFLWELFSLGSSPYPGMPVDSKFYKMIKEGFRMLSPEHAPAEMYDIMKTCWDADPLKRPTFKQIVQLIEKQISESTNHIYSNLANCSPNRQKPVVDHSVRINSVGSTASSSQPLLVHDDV
Receptor-interacting serine/threonine-protein kinase 2 (Homo sapiens), sequence (O43353 whole entry, the tested form may be a part): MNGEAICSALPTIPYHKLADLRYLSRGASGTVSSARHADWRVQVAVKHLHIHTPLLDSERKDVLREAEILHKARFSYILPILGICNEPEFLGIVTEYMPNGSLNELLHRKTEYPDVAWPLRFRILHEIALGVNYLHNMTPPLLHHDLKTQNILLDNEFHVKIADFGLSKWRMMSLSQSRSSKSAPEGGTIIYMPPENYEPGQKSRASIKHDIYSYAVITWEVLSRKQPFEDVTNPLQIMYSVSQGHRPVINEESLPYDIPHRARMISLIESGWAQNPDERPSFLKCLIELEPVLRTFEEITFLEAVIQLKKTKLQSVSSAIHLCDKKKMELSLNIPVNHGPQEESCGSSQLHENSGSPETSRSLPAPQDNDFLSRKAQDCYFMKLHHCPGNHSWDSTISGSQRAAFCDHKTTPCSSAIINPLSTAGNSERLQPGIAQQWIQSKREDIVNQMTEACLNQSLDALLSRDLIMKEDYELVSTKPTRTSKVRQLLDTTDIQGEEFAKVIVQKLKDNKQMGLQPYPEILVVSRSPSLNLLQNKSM
Serine/threonine-protein kinase 16 (Homo sapiens), sequence (O75716 whole entry, the tested form may be a part): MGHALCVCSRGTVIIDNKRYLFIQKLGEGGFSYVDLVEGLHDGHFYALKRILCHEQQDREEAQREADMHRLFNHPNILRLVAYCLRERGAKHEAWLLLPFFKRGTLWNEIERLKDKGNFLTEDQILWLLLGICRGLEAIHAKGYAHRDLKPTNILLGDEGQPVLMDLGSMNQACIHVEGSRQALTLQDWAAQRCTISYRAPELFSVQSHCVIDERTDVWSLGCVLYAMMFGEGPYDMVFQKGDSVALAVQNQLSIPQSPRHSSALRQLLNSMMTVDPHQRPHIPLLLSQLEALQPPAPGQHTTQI
Dual specificity protein kinase CLK2 (Homo sapiens), sequence (P49760 whole entry, looked up, the tested form may be a part): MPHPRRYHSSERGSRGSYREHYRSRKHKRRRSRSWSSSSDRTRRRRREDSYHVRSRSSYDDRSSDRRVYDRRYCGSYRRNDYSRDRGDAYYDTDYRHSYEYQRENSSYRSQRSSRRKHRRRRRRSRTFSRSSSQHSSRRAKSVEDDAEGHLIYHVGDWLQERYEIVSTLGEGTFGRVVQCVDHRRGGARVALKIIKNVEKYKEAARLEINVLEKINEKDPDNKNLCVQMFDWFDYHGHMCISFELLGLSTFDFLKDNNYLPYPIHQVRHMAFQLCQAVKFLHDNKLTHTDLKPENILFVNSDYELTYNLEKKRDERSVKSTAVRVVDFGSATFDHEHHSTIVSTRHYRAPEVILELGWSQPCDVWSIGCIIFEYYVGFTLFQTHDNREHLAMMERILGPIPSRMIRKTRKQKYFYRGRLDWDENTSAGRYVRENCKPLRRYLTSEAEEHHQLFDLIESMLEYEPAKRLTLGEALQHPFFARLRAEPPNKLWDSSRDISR

For the compound `COc1cc(OC)c(Cl)c(N2Cc3cnc(Nc4ccc(F)cc4)nc3N(C3CCN(C(=O)/C=C/CN(C)C)CC3)C2=O)c1Cl`, the Activity amounted to 96% in assay [1]; 96% in assay [2]; 100% in [3]; 100% in assay [4]; 100% in assay [5]; 87% in assay [6]. Moreover, the Activity in assay [7] was found to be 100%; in [8], 78%; in assay [9], 2.7%; in [10], 99%; in assay [11] it was 100%; in [12], 52%. For the same compound, the Activity was 41% in assay [13]; 100% in assay [14]; 100% in assay [15]; 98% in [16]; 96% in [17]; 100% in [18]. The Activity in assay [19] was found to be 100%; in [20], 89%.

The record behind these values is ChEMBL document CHEMBL4043093, “2-Oxo-3, 4-dihydropyrimido[4, 5-d]pyrimidinyl derivatives as new irreversible pan fibroblast growth factor receptor (FGFR) inhibitors” (Eur J Med Chem, 2017).
